Assay outcomes deposited in PubChem BioAssay by several laboratories.
Compounds with a hit are over-represented: about 4.1% of the library has one in this group of screens.
MEKK2wt PB1 HTS = raises or lowers MEK5 binding to wildtype human MEKK2 PB1 domain; Q9Y2U5; bead flow cytometry, Alexa488-MEK5 binding to MEKK2 WT; actives lie on both sides; binding response (% of control), % at 10 µM; 290,000 tested, 1.1% active; in the data active means binding response below about 67% or above about 130%; inconclusive means no clear call, values can overlap the other calls; inactive means in between
T cruzi inh = blocks replication of Trypanosoma cruzi; T. cruzi beta-gal in NIH3T3, luminescence, 90 h; inhibition, % (concentration not given with the values); 300,000 tested, 1.4% active;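 active means mean inhibition across valid replicates above about 55%, limit read from the data; inconclusive means mean below that limit but half or more replicates reach it; inactive means mean below it, under half of replicates reach it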;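 further: signal also drops with host cell toxicity which is not excluded here; 0% = plate median of DMSO wells and 100% = zero luminescence signal; higher percent means less beta-gal luminescence so fewer parasites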
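System: Mouse NIH/3T3 fibroblasts infected with β-gal-expressing T. cruzi Tulahuen C4 | Quantity: NIH/3T3 cells, 5,000 per well | Reagent: 5000 reporter trypomastigotes per well | Dosing: Compound pinned at 50 nL/well, DMSO | Schedule: 3 h host attachment, then at least 90 h co-culture | Detection: GalScreen luminescence, 60 min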
MEKK2mut PB1 HTS = signal of MEK5 binding to mutant human MEKK2 PB1 domain | 290,000 tested, 0.35% active | percent response, % at 10 µM | AID 1530 | bead flow cytometry, Alexa488-MEK5 binding to MEKK2 mutant; in the data active means percent response above about 24%, passing the limit was not always enough
FID counter = displaces DNA intercalator in HCV helicase counter-screen; inhibition, % at 7.9 µM; AID 1845; DNA fluorescent intercalator displacement, fluorescence; 290,000 tested, 0.17% active; in the data active means inhibition above about 37%;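 further: 0% = vehicle and 100% = reference compound; higher means more ethidium bromide displaced from hairpin DNA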
NS3 helicase inh = HCV NS3 helicase inhibition; NS3 helicase DNA unwinding, Cy5 molecular beacon fluorescence; AID 1800; 290,000 tested, 0.56% active; inhibition, % at 10.9 µM;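 active means inhibition above the mean of all tested compounds plus 3 SD, set per campaign, cut at about 35% in these data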;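 further: 0% = DMSO wells and 100% = thioflavine S control wells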
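Material: hepatitis C virus NS3 helicase domain fragment enzyme; measured by: Cy5 fluorescence, 0 and 60 min reads; control set: DMSO and thioflavine S; incubation: 60 min unwinding reaction at 25 °C after ATP addition; read-out basis: % inhibition from 60/0 min fluorescence ratio, DMSO 0%, thioflavine S 100%; repeats: singlicate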
MEKK3 PB1 HTS = MEKK3-MEK5 PB1 interaction, increase or decrease; Q99759; bead-based flow cytometry, Alexa488-MEK5 binding to MEKK3; actives lie on both sides; 0 = blocked by unlabeled MEK5, 100 = vehicle; binding response (% of control), % at 10 µM; 290,000 tested, 1.4% active; AID 1529;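 active means binding response more than 3 SD above or below the average of its plate-row segment, actives on both sides; inconclusive means wells at one plate position flagged as instrument error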;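 further: Alexa488 bead fluorescence after subtracting the streptavidin-only scavenger bead signal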
Target sequence (Q99759 whole entry, looked up): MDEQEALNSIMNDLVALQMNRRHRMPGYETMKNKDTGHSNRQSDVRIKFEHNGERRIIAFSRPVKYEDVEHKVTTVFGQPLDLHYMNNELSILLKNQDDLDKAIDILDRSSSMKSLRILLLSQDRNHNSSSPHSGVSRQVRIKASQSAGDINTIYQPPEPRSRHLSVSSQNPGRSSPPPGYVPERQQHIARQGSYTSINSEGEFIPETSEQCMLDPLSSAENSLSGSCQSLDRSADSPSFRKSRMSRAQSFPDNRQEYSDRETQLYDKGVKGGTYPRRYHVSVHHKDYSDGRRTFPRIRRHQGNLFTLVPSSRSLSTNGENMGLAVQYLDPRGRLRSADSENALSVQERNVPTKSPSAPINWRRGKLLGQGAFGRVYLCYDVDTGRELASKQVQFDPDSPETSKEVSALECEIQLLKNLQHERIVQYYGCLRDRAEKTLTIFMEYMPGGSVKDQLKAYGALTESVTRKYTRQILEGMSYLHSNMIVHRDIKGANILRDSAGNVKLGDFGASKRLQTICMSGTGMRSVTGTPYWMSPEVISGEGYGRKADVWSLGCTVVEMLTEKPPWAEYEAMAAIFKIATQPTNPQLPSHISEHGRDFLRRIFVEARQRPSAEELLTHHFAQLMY
MEKK2wt confirm = raises or lowers MEK5 binding to wildtype human MEKK2, retest; shares compounds with MEKK3 PB1 HTS; bead flow cytometry, Alexa488-MEK5 binding to MEKK2 WT; actives lie on both sides; binding response (% of control), % at 10 µM; 5,900 tested, 2.4% active; AID 1892; in the data active means binding response below about 16% or above about 210%; inactive means in between
MEKK2mut confirm = signal of MEK5 binding to mutant human MEKK2, retest | shares compounds with MEKK3 PB1 HTS | bead flow cytometry, Alexa488-MEK5 binding to MEKK2 mutant | percent response, % at 10 µM | 5,900 tested, 2% active; in the data active means percent response mostly above about 71%, no sharp cut-off; inactive means mostly below about 38%;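 further: higher means compound restores mutant binding toward wildtype level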
MEKK3-MEK5 inh = confirmation of inhibitors of MEK5 binding to human MEKK3; shares compounds with MEKK3 PB1 HTS; bead flow cytometry, Alexa488-MEK5 binding to MEKK3; active compounds read low; binding response (% of control), % at 10 µM; 5,900 tested, 1.8% active; AID 1894;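 active means binding response below 72% of control, or above a set upper limit, though filed actives all read lower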;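 further: 100% = DMSO only wells and 0% = binding blocked by excess unlabeled MEK5; lower values mean stronger disruption of MEK5 binding to MEKK3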
Starred values were filed as active, the others as inactive; [ ] = remark or other dose.

Results for Cc1nnc(SCC(N)=O)n1CCc1ccccc1 ?
MEKK2wt PB1 HTS: 110; T cruzi inh: -6; MEKK2mut PB1 HTS: 2; FID counter: 1; NS3 helicase inh: 0; MEKK3 PB1 HTS: 136*; MEKK2wt confirm: 97; MEKK2mut confirm: -2; MEKK3-MEK5 inh: 100

Results for CC(C)Oc1ccc(C(CCNCc2ccc(O)cc2)c2ccccc2)cc1 (stereo unspecified) ?
MEKK2wt PB1 HTS: 150*; T cruzi inh: 24; MEKK2mut PB1 HTS: 24*; FID counter: 35; NS3 helicase inh: -74; MEKK3 PB1 HTS: 107; MEKK2wt confirm: 132; MEKK2mut confirm: 13; MEKK3-MEK5 inh: 99

Results for O=C(Cc1ccccc1)N1CCN(C(=O)c2ccco2)CC1 ?
MEKK2wt PB1 HTS: 106; T cruzi inh: -27; MEKK2mut PB1 HTS: 6; FID counter: -3; NS3 helicase inh: 0; MEKK3 PB1 HTS: 106

Results for COc1cc(/C=C/c2ccc3cccc(OC)c3n2)c(O)c([N+](=O)[O-])c1 ?
MEKK2wt PB1 HTS: 55*[inhibitor]; T cruzi inh: -17; MEKK2mut PB1 HTS: -15; FID counter: -5; NS3 helicase inh: -6; MEKK3 PB1 HTS: 50*[inhibitor]; MEKK2wt confirm: 94; MEKK2mut confirm: -7; MEKK3-MEK5 inh: 92

Results for CCCCCCCOC(=O)C[N+](C)(C)CCOC1CC2CCC1(C)C2(C)C (stereo unspecified) ?
MEKK2wt PB1 HTS: 163*; T cruzi inh: 62*; MEKK2mut PB1 HTS: 38; FID counter: 21; NS3 helicase inh: -75; MEKK3 PB1 HTS: 100; MEKK2wt confirm: 186; MEKK2mut confirm: 49; MEKK3-MEK5 inh: 111

Results for O=C(Cc1ccc(F)cc1)N/N=C/c1ccncc1 ?
MEKK2wt PB1 HTS: 103; T cruzi inh: -15; MEKK2mut PB1 HTS: -1; FID counter: -13; NS3 helicase inh: 6; MEKK3 PB1 HTS: 105

Results for Cc1ccc(S(=O)(=O)N2CCN(c3ccc(N4CCOCC4)nn3)CC2)cc1[N+](=O)[O-] ?
T cruzi inh: -6

How did Cc1cc(C(=O)COC(=O)CNS(=O)(=O)c2ccc3ccccc3c2)c(C)n1-c1ccccc1 do in these assays?
MEKK2wt PB1 HTS: 102; T cruzi inh: 4; MEKK2mut PB1 HTS: 0; FID counter: -21; NS3 helicase inh: -1; MEKK3 PB1 HTS: 164*; MEKK2wt confirm: 99; MEKK2mut confirm: 1; MEKK3-MEK5 inh: 107

Results for CC1C=CCC2C(=O)N(c3ccc(OC(=O)c4cccs4)cc3)C(=O)C12 (stereo unspecified) ?
MEKK2wt PB1 HTS: 92; T cruzi inh: -8; MEKK2mut PB1 HTS: -6; FID counter: -16; NS3 helicase inh: -8; MEKK3 PB1 HTS: 99

Results for c1cc2c3c(cccc3c1)C(N1CCN(C3=Nc4cccc5cccc3c45)CC1)=N2 ?
FID counter: 15; NS3 helicase inh: -4

How did CCOC(=O)Cn1cc(C(=O)C2CC2)c2ccccc21 do in these assays?
MEKK2wt PB1 HTS: 2.0*[inhibitor]; T cruzi inh: -11; MEKK2mut PB1 HTS: -16; FID counter: -3; NS3 helicase inh: 0; MEKK3 PB1 HTS: 2.0*[inhibitor]; MEKK2wt confirm: 106; MEKK2mut confirm: 2; MEKK3-MEK5 inh: 101

How did CCc1cc[n+](CC(=O)Nc2ccc(Cl)cc2Cl)cc1 do in these assays?
MEKK2wt PB1 HTS: 4.0*[inhibitor]; T cruzi inh: 7; MEKK2mut PB1 HTS: -4; FID counter: 5; NS3 helicase inh: 5; MEKK3 PB1 HTS: 3.0*[inhibitor]; MEKK2wt confirm: 108; MEKK2mut confirm: 4; MEKK3-MEK5 inh: 101

What do the screens show for `CC1=C(C)CC(C(=O)Nc2nc(-c3ccc(C)cc3C)c(C)s2)C(C(=O)O)C1` (stereo unspecified)?
MEKK2wt PB1 HTS: 104; T cruzi inh: -8; MEKK2mut PB1 HTS: 1; FID counter: -27; NS3 helicase inh: 19; MEKK3 PB1 HTS: 133*; MEKK2wt confirm: 104; MEKK2mut confirm: 3; MEKK3-MEK5 inh: 101

How did Cc1ccc(-n2nc3c(=O)n(CCCC(=O)NCC(C)c4ccccc4)nc(C)c3c2C)cc1 (stereo unspecified) do in these assays?
MEKK2wt PB1 HTS: 110; T cruzi inh: -19; MEKK2mut PB1 HTS: 10; FID counter: -56; NS3 helicase inh: -1; MEKK3 PB1 HTS: 105

How did O=C(CN1CCN(C(=O)c2cccs2)CC1)NC1CCCCC1 do in these assays?
MEKK2wt PB1 HTS: 88; T cruzi inh: -6; MEKK2mut PB1 HTS: -11; FID counter: 0; NS3 helicase inh: -3; MEKK3 PB1 HTS: 81*[inhibitor]; MEKK2wt confirm: 96; MEKK2mut confirm: -10; MEKK3-MEK5 inh: 96

How did O=C(Cc1ccc(F)cc1)NCCS(=O)(=O)N1CCN(c2cccc(Cl)c2)CC1 do in these assays?
T cruzi inh: -9

How did Cc1cc(C)cc(N(C(=O)c2cc3ccccc3oc2=O)C2C=CS(=O)(=O)C2)c1 (stereo unspecified) do in these assays?
MEKK2wt PB1 HTS: 110; T cruzi inh: -8; MEKK2mut PB1 HTS: 0; FID counter: -17; NS3 helicase inh: 12; MEKK3 PB1 HTS: 141*; MEKK2wt confirm: 106; MEKK2mut confirm: 2; MEKK3-MEK5 inh: 101

Results for COCCN1C=C2C(=O)C(C)(OC(=O)CCC(=O)OC)C(=O)C(Br)=C2C=C1c1ccc(OC)cc1 (stereo unspecified) ?
MEKK2wt PB1 HTS: 96; T cruzi inh: 33; MEKK2mut PB1 HTS: 1; MEKK3 PB1 HTS: 97

How did COc1ccc(C2CC(=O)C(C=NCCN3CCN(C(=S)Nc4ccccc4)CC3)=C(O)C2)cc1OC (stereo unspecified) do in these assays?
MEKK2wt PB1 HTS: 88; T cruzi inh: -13; MEKK2mut PB1 HTS: -3; FID counter: -10; NS3 helicase inh: 0; MEKK3 PB1 HTS: 99

How did CCOC(=O)c1csc(NC(=O)c2cc3ccccc3o2)n1 do in these assays?
MEKK2wt PB1 HTS: 92; T cruzi inh: 0; MEKK2mut PB1 HTS: -12; FID counter: -10; NS3 helicase inh: 9; MEKK3 PB1 HTS: 93

What do the screens show for `Cc1ccc(NC(=O)CSc2n[nH]c(C)c2[N+](=O)[O-])cc1C`?
MEKK2wt PB1 HTS: 104; T cruzi inh: 4; MEKK2mut PB1 HTS: 0; FID counter: 11; NS3 helicase inh: 3; MEKK3 PB1 HTS: 131*; MEKK2wt confirm: 100; MEKK2mut confirm: 2; MEKK3-MEK5 inh: 100
